Measurements published in paper PMC4636458 (Molecular cancer therapeutics, 2015).
Like-named read-outs stand apart in the source and are kept apart here.

Target: recombinant human ezrin (Homo sapiens, UniProt P15311)
Test: SPR
Assay type: binding
Details: read-out: KD (μM)^a, HBS-P pH 7.4, 2-10% DMSO, room temperature
In short: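 Untagged full-length recombinant human ezrin was expressed in E. coli M15 [pREP4] from a pQE16 vector. It was amine-coupled (~10,000 RU) in sodium acetate pH 4.5 to the second flow cell of a CM5 chip, with the first flow cell left empty for background subtraction. Running buffer was HBS-P (10 mM HEPES pH 7.4, 150 mM NaCl, 0.05% P20) with 2–10% DMSO. Seven concentrations (0.78–50 μM) were injected in triplicate over ezrin and control surfaces.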

Sequence of recombinant human ezrin (P15311 whole entry): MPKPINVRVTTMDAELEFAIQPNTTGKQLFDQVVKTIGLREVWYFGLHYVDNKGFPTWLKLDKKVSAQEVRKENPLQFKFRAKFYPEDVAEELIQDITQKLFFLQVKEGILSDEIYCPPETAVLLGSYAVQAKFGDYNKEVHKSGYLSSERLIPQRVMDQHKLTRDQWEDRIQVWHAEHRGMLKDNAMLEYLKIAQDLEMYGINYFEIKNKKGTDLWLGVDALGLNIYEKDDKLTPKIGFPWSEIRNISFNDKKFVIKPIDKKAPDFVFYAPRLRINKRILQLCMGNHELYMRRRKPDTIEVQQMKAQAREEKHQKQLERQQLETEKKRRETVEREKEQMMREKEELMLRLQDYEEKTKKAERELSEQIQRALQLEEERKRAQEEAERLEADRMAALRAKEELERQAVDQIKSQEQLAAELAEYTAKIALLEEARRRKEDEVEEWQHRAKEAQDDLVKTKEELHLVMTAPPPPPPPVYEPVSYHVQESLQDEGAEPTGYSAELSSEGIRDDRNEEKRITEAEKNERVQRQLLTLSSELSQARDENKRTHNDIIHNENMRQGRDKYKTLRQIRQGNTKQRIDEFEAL

In the case of CN1CCN(c2ccc(Nc3c4ccccc4nc4ccccc34)cc2)CC1 [MMV006172], the Kd (n=3) is reported as 6.1 ± 2.8 µM.
For CC1CCN(Cc2ccc(NC(=O)c3cc4ccc5cccnc5c4[nH]3)cc2)CC1 [MMV020549], the Kd (n=3) was 10.7 ± 0.4 µM.
For CCOC(=O)c1cn(CC)c2cc(N(C)CCc3ccc(OC)c(OC)c3)c(F)cc2c1=O [MMV665977], the Kd (n=5) was 3.1 ± 1.6 µM.
With COc1ccc(CCN2CCC(CN(C)Cc3cnn(-c4ccccc4)c3)CC2)cc1 [MMV666069] the Kd (n=5) was 2.1 ± 1 µM.
CCn1c(SCC(=O)Nc2cc(C(F)(F)F)ccc2Cl)nc2ccccc2c1=O [MMV666103] showed a Kd (n=4) of 2.6 ± 1 µM.
With CN(N=O)C1=C(NC2CCCCC2)C(=O)c2ccccc2C1=O [MMV667492] the Kd (n=2) was 29.4 ± 4.4 µM.
